Assay results: ChEMBL document CHEMBL1782043, “Synthesis and antileishmanial activity of novel 5-(5-nitrofuran-2-y1)-1,3,4-thiadiazoles with piperazinyl-linked benzamidine substituents” (Eur J Med Chem, 2011)
Active and inactive are the calls of the source. The calls are words filed in the database; no cut-off is given here.

Columns and labels:
Leishmania major [1] = test: Antileishmanial activity against promastigotes form of Leishmania major MRHO/IR/75/ER after 24 hrs by MTT assay; format: functional, organism-based
In short: (§1)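 Log-phase promastigotes (2 × 10⁶/mL) were used, from a strain passaged in BALB/c mice. They were incubated with serial drug dilutions in phenol red-free RPMI 1640 with 10% FBS, 2 mM glutamine and antibiotics, pH ~7.2, at 25 °C for 24, 48 or 72 h. MTT (0.5 mg/mL) was then added for 4 h at 37 °C. Cells were pelleted and dissolved in DMSO, with absorbance read at 492 nm. Controls received medium plus DMSO. At least two independent experiments were run in triplicate. IC50 came from linear regression, as mean ± SD.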

Leishmania major [2] = test: Antileishmanial activity against promastigotes form of Leishmania major MRHO/IR/75/ER after 48 hrs by MTT assay; format: functional, organism-based; in short: as §1
Leishmania major [3] = test: Antileishmanial activity against amastigotes form of Leishmania major MRHO/IR/75/ER infected in mouse peritoneal macrophage assessed as decrease in number of amastigotes per macrophage after 24 hrs; format: functional, organism-based
In short: (§2)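 Mouse peritoneal macrophages (1 × 10⁶/well) were grown on glass coverslips in RPMI 1640 with 10% heat-inactivated FBS, 2 mM glutamine, penicillin and streptomycin. Non-adherent cells were washed off after 1 h. Stationary-phase promastigotes (2 × 10⁶/well, 3 per macrophage) were added for 2 h at 37 °C under CO₂. Free parasites were washed away, then drug medium was added for 24 h. Cells were methanol-fixed and Giemsa-stained, with 100 cells counted per well. Infectivity index = % infected macrophages × mean parasites per infected cell. Two experiment sets were run.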

Leishmania major [4] = test: Antileishmanial activity against amastigotes form of Leishmania major MRHO/IR/75/ER infected in mouse peritoneal macrophage assessed as decrease in infectivity index after 24 hrs; format: functional, organism-based; in short: as §2
Leishmania major [5] = test: Antileishmanial activity against promastigotes form of Leishmania major MRHO/IR/75/ER after 72 hrs by MTT assay; format: functional, organism-based; in short: as §1
Leishmania major [6] = test: Antileishmanial activity against amastigotes form of Leishmania major MRHO/IR/75/ER infected in mouse peritoneal macrophage assessed as decrease in macrophage infectivity after 24 hrs; format: functional, organism-based; in short: as §2
[7] = Selectivity index, ratio of CC50 for mouse peritoneal macrophages to IC50 for promastigotes form of Leishmania major MRHO/IR/75/ER after 24 hrs by MTT assay; format: functional
[8] = Cytotoxicity against mouse peritoneal macrophages after 24 hrs by MTT assay; format: cell-based, Peritoneal macrophage cell
In short: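 Peritoneal macrophages were seeded at 2 × 10⁵ cells/well and allowed to adhere. Medium was then replaced with a range of compound concentrations for 24 h at 37 °C in humidified 5% CO₂. Viability was read by MTT colorimetry. Two independent experiments were run in triplicate, and CC50 was obtained by linear regression.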

O=[N+]([O-])c1ccc(-c2nnc(N3CCN(c4ccc(C5=NCCCN5)cc4)CC3)s2)o1
IC50 (Leishmania major [1]): > 200 µM

CCOC(=N)c1ccc(N2CCN(c3nnc(-c4ccc([N+](=O)[O-])o4)s3)CC2)cc1
IC50 (Leishmania major [2]): 46 µM
Activity (Leishmania major [3]): Active
Activity (Leishmania major [4]): Active
IC50 (Leishmania major [5]): 26 µM
Activity (Leishmania major [6]): Active
IC50 (Leishmania major [1]): 48 µM

CCCCNC(=N)c1ccc(N2CCN(c3nnc(-c4ccc([N+](=O)[O-])o4)s3)CC2)cc1.Cl
IC50 (Leishmania major [2]): 4 µM
Ratio CC50/IC50 [7]: 11.18
CC50 at 24 h [8]: 123 µM
IC50 (Leishmania major [5]): 0.2 µM
IC50 (Leishmania major [1]): 11 µM

CNC(=N)c1ccc(N2CCN(c3nnc(-c4ccc([N+](=O)[O-])o4)s3)CC2)cc1.Cl
IC50 (Leishmania major [2]): 22 µM
Activity (Leishmania major [3]): Active
Ratio CC50/IC50 [7]: 9.69
Activity (Leishmania major [4]): Active
CC50 at 24 h [8]: 223 µM
IC50 (Leishmania major [5]): 21 µM
Activity (Leishmania major [6]): Active
IC50 (Leishmania major [1]): 23 µM

Cl.N=C(N)c1ccc(N2CCN(c3nnc(-c4ccc([N+](=O)[O-])o4)s3)CC2)cc1
IC50 (Leishmania major [2]): 111 µM
Ratio CC50/IC50 [7]: 3.08
CC50 at 24 h [8]: 342 µM
IC50 (Leishmania major [5]): 26 µM
IC50 (Leishmania major [1]): 111 µM

CCC(C)NC(=N)c1ccc(N2CCN(c3nnc(-c4ccc([N+](=O)[O-])o4)s3)CC2)cc1.Cl (centres undefined)
IC50 (Leishmania major [2]): 18 µM
Activity (Leishmania major [3]): Active
Ratio CC50/IC50 [7]: 23.33
Activity (Leishmania major [4]): Active
CC50 at 24 h [8]: 770 µM
IC50 (Leishmania major [5]): 13 µM
Activity (Leishmania major [6]): Active
IC50 (Leishmania major [1]): 33 µM

O=[N+]([O-])c1ccc(-c2nnc(N3CCN(c4ccc(C5=NCCN5)cc4)CC3)s2)o1
IC50 (Leishmania major [1]): > 200 µM

CCNC(=N)c1ccc(N2CCN(c3nnc(-c4ccc([N+](=O)[O-])o4)s3)CC2)cc1.Cl
IC50 (Leishmania major [2]): 26 µM
Activity (Leishmania major [3]): Active
Ratio CC50/IC50 [7]: 10.21
Activity (Leishmania major [4]): Active
CC50 at 24 h [8]: 337 µM
IC50 (Leishmania major [5]): 16 µM
Activity (Leishmania major [6]): Active
IC50 (Leishmania major [1]): 33 µM

Cl.N=C(NCC1CCCO1)c1ccc(N2CCN(c3nnc(-c4ccc([N+](=O)[O-])o4)s3)CC2)cc1 (centres undefined)
IC50 (Leishmania major [2]): 88 µM
Ratio CC50/IC50 [7]: 9.69
CC50 at 24 h [8]: 921 µM
IC50 (Leishmania major [5]): 5 µM
IC50 (Leishmania major [1]): 95 µM

COc1ccc(CNC(=N)c2ccc(N3CCN(c4nnc(-c5ccc([N+](=O)[O-])o5)s4)CC3)cc2)cc1.Cl
IC50 (Leishmania major [2]): 76 µM
Activity (Leishmania major [3]): Active
Ratio CC50/IC50 [7]: 0.86
Activity (Leishmania major [4]): Active
CC50 at 24 h [8]: 69 µM
IC50 (Leishmania major [5]): 2 µM
Activity (Leishmania major [6]): Active
IC50 (Leishmania major [1]): 80 µM

Cl.N=C(c1ccc(N2CCN(c3nnc(-c4ccc([N+](=O)[O-])o4)s3)CC2)cc1)N1CCOCC1
IC50 (Leishmania major [2]): 88 µM
Ratio CC50/IC50 [7]: 0.59
CC50 at 24 h [8]: 55 µM
IC50 (Leishmania major [5]): 4 µM
IC50 (Leishmania major [1]): 93 µM

N#Cc1ccc(N2CCN(c3nnc(-c4ccc([N+](=O)[O-])o4)s3)CC2)cc1
IC50 (Leishmania major [2]): 86 µM
Activity (Leishmania major [3]): Active
Ratio CC50/IC50 [7]: 1.53
Activity (Leishmania major [4]): Active
CC50 at 24 h [8]: 159 µM
IC50 (Leishmania major [5]): 32 µM
Activity (Leishmania major [6]): Active
IC50 (Leishmania major [1]): 104 µM

CCCNC(=N)c1ccc(N2CCN(c3nnc(-c4ccc([N+](=O)[O-])o4)s3)CC2)cc1.Cl
IC50 (Leishmania major [2]): 5 µM
Activity (Leishmania major [3]): Active
Ratio CC50/IC50 [7]: 78.5
Activity (Leishmania major [4]): Active
CC50 at 24 h [8]: 785 µM
IC50 (Leishmania major [5]): 0.08 µM
Activity (Leishmania major [6]): Active
IC50 (Leishmania major [1]): 10 µM

Cl.N=C(NCc1ccccc1)c1ccc(N2CCN(c3nnc(-c4ccc([N+](=O)[O-])o4)s3)CC2)cc1
IC50 (Leishmania major [2]): 1.9 µM
Activity (Leishmania major [3]): Active
Ratio CC50/IC50 [7]: 60.77
Activity (Leishmania major [4]): Active
CC50 at 24 h [8]: 546 µM
IC50 (Leishmania major [5]): 0.4 µM
Activity (Leishmania major [6]): Active
IC50 (Leishmania major [1]): 9 µM
